Source: article PMC9059984 (RSC Advances, 2019)
Changes are numbered by the printed parent chain.

Tests used:
Assay type in all cases: biochemical
[1] = system: sDTE (Sinorhizobium sp. D-tagatose 3-epimerase); experiment: Michaelis-Menten non-linear regression; conditions: optimum pH 8.0 (Tris-HCl) and 50 °C; Mn2+
Procedure, shortened: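 Enzyme expressed from pET28a(+) in E. coli BL21(DE3) (0.5 mM IPTG, 16 °C, 20 h), purified on Ni-NTA then Resource Q. Standard assay: 20 mM Tris–HCl pH 8.0, 1 μM Mn2+, 0.5 μM enzyme, 50 °C, 10 min; stopped by boiling 5 min; sugars by HPLC-ELSD. Kinetics used four ketose substrates, with Michaelis–Menten non-linear fit; three repeats, mean ± S.D.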

[2] = target: T1, sDTE (Sinorhizobium sp. D-tagatose 3-epimerase) (Sinorhizobium sp., UniProt Z9YNK1L8X5, R65G); experiment: D-sorbose formation by HPLC, relative activity; conditions: […] g/L D-tagatose, […] Mn2+, […] enzyme, pH […] °C, […] min
T1 sequence (Z9YNK1L8X5 1-293 R65G): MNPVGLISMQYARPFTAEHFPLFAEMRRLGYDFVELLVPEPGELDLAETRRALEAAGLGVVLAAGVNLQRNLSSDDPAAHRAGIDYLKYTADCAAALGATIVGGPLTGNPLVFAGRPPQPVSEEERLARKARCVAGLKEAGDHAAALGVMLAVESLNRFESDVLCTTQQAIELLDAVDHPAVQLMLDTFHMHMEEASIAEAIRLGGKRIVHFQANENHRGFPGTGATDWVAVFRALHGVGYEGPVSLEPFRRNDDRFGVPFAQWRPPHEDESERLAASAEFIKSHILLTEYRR

[3] = target: T2, sDTE (Sinorhizobium sp. D-tagatose 3-epimerase) (Sinorhizobium sp., UniProt Z9YNK1L8X5, M9A); experiment: D-sorbose formation by HPLC, relative activity; conditions: […] g/L D-tagatose, […] Mn2+, […] enzyme, pH […] °C, […] min
T2 sequence (Z9YNK1L8X5 1-293 M9A): T1 sequence (Z9YNK1L8X5 1-293 R65G) with M9A, G65R

Km [1]	Compound	D-sorbose formation by HPLC, relative activity [2]	D-sorbose formation by HPLC, relative activity [3]
39.8 ± 1.7 mM	O=C(CO)[C@H](O)[C@H](O)[C@H](O)CO [D-Allulose]		
54.7 ± 1.3 mM	OCC1(O)OC[C@@H](O)[C@@H](O)[C@@H]1O (stereo partly drawn) [D-Fructose]		
83 ± 4.3 mM	OCC1(O)OC[C@@H](O)[C@H](O)[C@H]1O (stereo partly drawn) [D-Sorbose]		

Compound	Km [1]	D-sorbose formation by HPLC, relative activity [2]	D-sorbose formation by HPLC, relative activity [3]
OCC1(O)OC[C@@H](O)[C@H](O)[C@@H]1O (stereo partly drawn) [D-Tagatose]	26 ± 1.2 mM	the mutation of R65G and M9A abolished the catalytic activity toward D-tagatose	the mutation of R65G and M9A abolished the catalytic activity toward D-tagatose
